The values that follow come from article PMC2750823 (Molecular cancer therapeutics, 2009).

One data set concerns PC3ML cells. As to the kind of experiment: Cell viability, ATP-LITE assay. In kind it is cell-based. The following applies: Homo sapiens, PC3-ML, 72 h, read-out: PC3ML EC50. In a few lines:
(§1)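 Human cancer cells are grown in F12 or RPMI1640 medium with 5 mM L-glutamine, 5% FBS and penicillin/streptomycin. Cells are seeded at densities chosen by doubling time. Fresh 5% serum medium is added, and test compound is applied 24 h after seeding at varied concentrations in 0.1% DMSO. After 72 h, ATP is read with ATP-LITE reagent and normalized to DMSO-treated controls.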

The test system of data set [1] is H460 human lung cancer cell line. Briefly: Cell viability, ATP-LITE assay. Format: cell-based. The following applies: NCI-H460, 72 h, read-out: H460 EC50. In a few lines: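 H460 cells were grown in F12 or RPMI1640 with 5 mM L-glutamine, 5% FBS and penicillin/streptomycin, then plated at 2000 cells/well. After 24 h, fresh 5% medium was added, followed by test compound at final concentrations in 0.1% DMSO. Viability was read with ATP-LITE after 72 h of treatment, and data were normalized to DMSO-treated cells.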

A further data set deals with H1299 cells. Briefly: Cell viability, ATP-LITE assay. In kind it is cell-based. The following applies: Homo sapiens, NCI-H1299, 72 h, read-out: H1299 EC50.
Data set [2] relates to RS11846 human lymphoma cell line. As to the kind of experiment: Cell viability, ATP-LITE assay. In kind it is cell-based. The following applies: 72 h, read-out: RS11846 EC50 (ATP-LITE assay). The procedure, abridged: as §1
Data set [3] has the same test system. Briefly: Apoptosis, Annexin V-FITC and propidium iodide assay. Format: cell-based. The following applies: read-out: RS11846 EC50 (Annexin V-FITC and propidium iodide assay).
The next data set has as its system Mcl-1. The following applies: cited from earlier work.
The subject of a further data set is H1299. The following applies: cited from earlier work.
Data set [4] in a line: Liver microsomal stability. Format: in vitro ADME. The following applies: rat, microsomes, 4 µM, pH 7.4. For orientation: Liver microsomes are a subcellular fraction often used to study metabolism.
Another data set can be described thus: Plasma stability. Format: in vitro ADME. The following applies: rat, 100 µM.

As for `Cc1cc2c(C(C)C)c(O)c(O)c(C=O)c2c(O)c1-c1c(C)cc2c(C(C)C)c(O)c(O)c(C=O)c2c1O` [Gossypol], the concentration giving a half-maximal response (EC50) (usually the concentration needed to bring the measured effect to its halfway point) in the data set on PC3ML cells turned out to be 3.1 µM; in data set [1], 3 µM; in the data set on H1299 cells, 6 µM; in data set [2], 2.2 µM; in data set [3], 4.23 µM.
As for `CN(C)CC[C@H](CSc1ccccc1)Nc1ccc(S(=O)(=O)NC(=O)c2ccc(N3CCN(Cc4ccccc4-c4ccc(Cl)cc4)CC3)cc2)cc1[N+](=O)[O-]` [ABT-737], the “effectiveness against Mcl-1” value in the data set with Mcl-1 was “not effective”. Further, in the data set on H1299, the “killing Mcl-1 overexpressing cell lines such as the H1299” value is “not effective”.
On to `Cc1cc2c(C(C)C)c(O)c(O)cc2c(O)c1-c1c(C)cc2c(C(C)C)c(O)c(O)cc2c1O` [Apogossypol], for which the EC50 in the data set with PC3ML cells is 10.3 µM; in data set [1], 5.8 µM; in [2] it was 5 µM; in data set [3], 8.6 µM. For the same molecule, the “Microsomal Stability (T=1 hr)” value in [4] is given as 60%. In addition, the “Plasma Stability (T=1 hr)” value in “Plasma stability” was 53%.
